T cruzi repl – T. cruzi replication inhibition | T. cruzi beta-gal in NIH3T3, luminescence, 90 h | inhibition, % (no concentration beside the values) | actives 1.4% (n = 300,000) | AID 1885;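 active = mean inhibition across valid replicates above about 55%, limit read from the data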;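 also: signal also drops with host cell toxicity which is not excluded here; higher percent means less beta-gal luminescence so fewer parasites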
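compound dosing = single 50 nL compound addition per well in DMSO | material = NIH/3T3 host cells with β-galactosidase reporter T. cruzi | input = 5,000 host fibroblasts per well | timing = ≥90 h infection period, 3 h prior cell attachment | read-out basis = percent inhibition of parasite-derived β-gal signal | detection = GalScreen β-gal luminescence, detergent lysis, 60 min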
CHT PAM – allosteric activators of human choline transporter CHT; Q9GZV3; B-score at 10 µM; actives 0.49% (n = 310,000); CHT-expressing cells, membrane potential dye, choline EC20; hits give high values; LV-AA mutant CHT in HEK293 cells; AID 488977;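 active = initial fluorescence not abnormally high and integrated response B-score, plate-corrected, over 3 SD above library mean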
Target sequence (Q9GZV3 whole entry, looked up): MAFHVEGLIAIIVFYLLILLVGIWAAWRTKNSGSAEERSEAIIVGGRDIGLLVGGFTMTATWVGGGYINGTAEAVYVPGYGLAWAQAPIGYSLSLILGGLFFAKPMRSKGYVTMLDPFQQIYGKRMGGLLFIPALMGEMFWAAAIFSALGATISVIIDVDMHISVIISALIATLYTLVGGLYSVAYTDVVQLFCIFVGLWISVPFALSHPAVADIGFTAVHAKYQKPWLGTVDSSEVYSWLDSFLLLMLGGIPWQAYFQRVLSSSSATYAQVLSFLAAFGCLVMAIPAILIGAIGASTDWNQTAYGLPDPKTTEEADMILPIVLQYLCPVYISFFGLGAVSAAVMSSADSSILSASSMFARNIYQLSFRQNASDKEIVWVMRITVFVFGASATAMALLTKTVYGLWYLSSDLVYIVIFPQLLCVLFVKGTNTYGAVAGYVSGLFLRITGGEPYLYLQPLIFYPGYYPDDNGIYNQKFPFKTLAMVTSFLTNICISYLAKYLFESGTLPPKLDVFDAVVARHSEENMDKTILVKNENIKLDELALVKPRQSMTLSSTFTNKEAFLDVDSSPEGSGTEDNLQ
PolyA inh – blocks polyadenylation in yeast reporter cells; S. cerevisiae SKY197-pL101 polyadenylation reporter, beta-gal luminescence; efflux-impaired pdr1/pdr3 knockout yeast; score 100 = 6 SD above DMSO; activity score, % at 12 µM; actives 0.02% (n = 300,000); AID 1875;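 active = lowest replicate activity score at least 50, where 100 means six control SD above control mean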;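 also: yeast exposed to compound for 9 h at 30 °C; higher score means more reporter readthrough which indicates perturbed polyadenylation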
CHT inh – human CHT choline transport inhibition; CHT-expressing cells, membrane potential dye, choline response; hits give low values; B-score at 10 µM; actives 0.86% (n = 310,000); AID 488975;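 active = B-score over 3 SD under the library average, and starting fluorescence ratio not unusually high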;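 also: choline stimulus applied at its EC90 after an EC20 pre-addition; B-score computed on integrated fluorescence ratio after choline addition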
CHT activ conf – human CHT activation, confirmatory screen. shares compounds with CHT PAM. CHT-expressing cells, membrane potential dye fluorescence (FDSS); % of choline EC20–EC90 response window; HEK293 expressing CHT LV-AA mutant; choline added at its EC20. activation, % at 10 µM. actives 91% (n = 2,500). AID 504833;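 active = primary screen active, with duplicate mean activation above negative control mean plus 3 SD, cut at about 11% in these data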
HEK293 MP dye – activity in parental HEK293 cells lacking CHT; shares compounds with CHT PAM; membrane potential dye fluorescence (FDSS); measured after EC20 choline addition; ratio readout change at 10 µM, hits read low; actives 62% (n = 2,500); AID 623908;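 active = duplicate-averaged ratio beyond 3 SD from buffer wells, up or down, though filed actives are nearly all decreases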
Each line names hits and unclear results; the compound was inactive in the other large screens (follow-up assays come after a bar, where shown). Only some compounds are listed: those with a hit (about 2.6% of all), similar ones and a draw of the others.

CCOC(=O)C1CCN(C(=O)CCCn2nc(CC)n3c(cc4occc43)c2=O)CC1	none
Cc1cc(C)cc(NC(=O)COc2coc(CN3CCc4ccccc43)cc2=O)c1	none
O=C(NNC(=S)NC1CCCCC1)c1cccs1	none
CCOC(=O)c1ccc([N+](=O)[O-])c(CS(=O)(=O)c2ccc(Cl)cc2)c1	none
Cc1ccccc1NC(=O)C(C)Sc1nnc(-c2ccncc2)n1CC1CCCO1 (stereo not given)	none
COC(=O)CSc1cc(C)nc2ccc(OC)cc12	none | CHT activ conf 44 | HEK293 MP dye -50
Cc1ccc(NC(=O)c2ccccc2)cc1	none
CC[n+]1c(/C=C(\C)SC)sc2ccccc21	CHT PAM 7.35 | CHT activ conf 58.3 | HEK293 MP dye -24.8
Cc1ccc(C(=O)O)cc1NC(=O)c1ccc2c(c1)C(=O)N(c1ccc([N+](=O)[O-])cc1)C2=O	none
COc1cccc(CN(C)C(=O)c2ccc(OCC(=O)Nc3cccc(C(F)(F)F)c3)c(OC)c2)c1	none
Cc1ccc(OCc2nc(C#N)c(N3CCN(Cc4ccccc4)CC3)o2)cc1	CHT PAM 11 | CHT activ conf 33 | HEK293 MP dye inactive
COc1ccc(S(=O)(=O)N2c3ccccc3NC(=O)CC2C)cc1 (stereo not given)	none
COc1ccccc1CNC(=O)C1CCN(c2ncnc3c2nc2n3CCCCC2)CC1	none
Cc1ccc(OCC(=O)NCCNC(=O)c2cnccn2)cc1C	none (no result: CHT PAM, CHT inh)
O=C(CCc1ccccc1)NNC(=O)c1ccc(Cl)cc1	none
O=c1c2ccccc2n(CC(O)CN2CCOCC2)c2ccccc12 (stereo not given)	none | CHT activ conf 11 | HEK293 MP dye inactive
CCOc1cc(/C=C2\N=C(SCC)SC2=O)cc([N+](=O)[O-])c1OC(C)=O	none
CC(=O)Nc1ccc(S(=O)(=O)N2CCC(NC(=O)C(Cc3ccccc3F)NC(C)=O)CC2)cc1 (stereo not given)	none (no result: CHT PAM, CHT inh)
CCOc1ccccc1C(=O)Nc1cc2c(cc1N1CCCC1)n(CC)c(=O)n2CC	none | CHT activ conf 51 | HEK293 MP dye inactive
Brc1cc2ccccc2[n+](Cc2ccccc2)c1	CHT PAM 7 | CHT activ conf 76 | HEK293 MP dye -67
N#Cc1c2ccc(OCC(=O)NCc3ccco3)cc2n2ccccc12	none
CN1CCN(C(=O)c2cc(=O)c3cc(Cl)cc(Cl)c3o2)CC1	none | CHT activ conf 43 | HEK293 MP dye -42
Cc1nnc(C)c2c(C)n(-c3ccc4ncccc4c3)c(C)c12	none | CHT activ conf 41 | HEK293 MP dye -46
COc1ccc(OC)c2nc(-c3ccncc3)ccc12	none | CHT activ conf 52 | HEK293 MP dye -52
N#Cc1cc2c(=O)n3ccccc3nc2n(Cc2cccnc2)c1=O	CHT PAM 6.94 | CHT activ conf 48.0 | HEK293 MP dye -44
COc1ccccc1CNC(=O)c1ccc(OC(C)C)cc1	none
CC1CC(C)CN(CCCNC(=O)COc2cc(=O)n(C)c3ccccc23)C1 (stereo not given)	none | CHT activ conf 17.4 | HEK293 MP dye -27.6
COc1ccccc1NC(=S)N(Cc1cccnc1)Cc1ccco1	none
COc1ccc(OC)c(C(c2nnnn2Cc2ccccc2)N2CCN(C3CCCCC3)CC2)c1 (stereo not given)	none | CHT activ conf 10.3 | HEK293 MP dye inactive
C=C1CCN(Cc2ccccc2)S(=O)(=O)c2ccccc21	CHT PAM 9.03 | CHT activ conf 26.0 | HEK293 MP dye inactive
CCOc1ccccc1CN1CCNC(=O)C1CC(=O)NCc1nc(C)cs1 (stereo not given)	none
Cc1cccc(N2C(=O)CC(Sc3nc(C)c4c(n3)CCCC4)C2=O)c1 (stereo not given)	none
O=C(c1cccc([N+](=O)[O-])c1)N1CCN(c2cccc(Cl)c2)CC1	none
COc1cc(-c2nc3cccc(C)n3c2NCC2CCCO2)ccc1O (stereo not given)	CHT PAM 6.7 | CHT activ conf 36 | HEK293 MP dye -40
Cc1oc2c(c(=O)c1C)C(=O)CC(c1ccccc1)C2 (stereo not given)	none
N=c1n(CCO)c2ccccc2n1CCN1CCCCC1	none (no result: T cruzi repl, PolyA inh) | CHT activ conf 35 | HEK293 MP dye -34
CCOc1ccc2c(c1)C(C)=CC(C)(C)N2S(=O)(=O)c1ccc(F)cc1	none
CC(=O)Nc1ccc(NC(=O)C(C)Oc2ccc(Cl)cc2Cl)cc1 (stereo not given)	none
CC(=O)N=c1sc2cc(C)ccc2n1C	none
CC1CCN(CCCNC(=O)COc2cc(=O)n(C)c3ccccc23)CC1	none | CHT activ conf 42.9 | HEK293 MP dye -32.9
CCCCNC(=NCc1cccc(C(F)(F)F)c1)Nc1ccccc1	CHT PAM 12 | CHT activ conf 17.8 | HEK293 MP dye inactive
COc1ccc(NC(=O)c2cccc(S(=O)(=O)N3CCCCCC3)c2)cc1	none
CN(Cc1cccc(F)c1)C(=O)c1ccccc1Sc1ccccc1C#N	CHT PAM 7.2 | CHT activ conf 31 | HEK293 MP dye inactive
CCc1ccc(Nc2n[n+](-c3ccccc3)c(/C=C/c3ccccc3)s2)cc1	none
Cc1ccc(NC(=S)c2ccc(N(C)C)cc2)cc1	none
c1ccc(-c2cccc(-c3ccccn3)n2)nc1	none | CHT activ conf 14 | HEK293 MP dye -47
O=S(=O)(c1ccc(Cl)cc1)N1CCN(Cc2c[nH]c3ccccc23)CC1	none
Cn1ccnc1-c1ccc(-c2nccn2C)cc1	CHT PAM 10 | CHT activ conf 64 | HEK293 MP dye -76
Cc1ccc2ccc3ccc(C)nc3c2n1	CHT PAM 11 | CHT activ conf 67 | HEK293 MP dye -75
CC[n+]1c(/C=C(/C)SC)sc2ccccc21	CHT PAM 6.85 | CHT activ conf 59.1 | HEK293 MP dye -23.5
O=C(CCNS(=O)(=O)c1ccc(Br)cc1)NCc1ccco1	none
CCN1CCCC1CNC(=O)COc1cc(=O)n(C)c2ccccc12 (stereo not given)	CHT PAM 7.2 | CHT activ conf 42.7 | HEK293 MP dye -39.4
COC(=O)COc1ccc(-c2ccccc2)cc1C=O	CHT PAM 20.1 | CHT activ conf inactive | HEK293 MP dye inactive
COc1cc(C2C(C#N)=C(N)Oc3cc(N)ccc32)cc(OC)c1OC (stereo not given)	CHT PAM 7.7 (no result: T cruzi repl, PolyA inh) | CHT activ conf 40 | HEK293 MP dye inactive
COc1ccccc1OCC(=O)Nc1ccc(S(=O)(=O)Nc2onc(C)c2C)cc1	none

Screens (PubChem)
